The test system of one test is Citrobacter freundii. As to the kind of experiment: The compound was tested in vitro for minimum inhibitory concentration against Citrobacter Freundii BS-16. Format: functional. Summed up: (§1)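 Agar dilution on Mueller-Hinton agar using 2-fold serial dilutions, giving final 128 to 0.0156 μg/mL (extended to 0.000977 μg/mL where needed). Inoculum was overnight broth culture diluted 100-fold, about 3×10^4 CFU/spot, applied by replicator. MIC read after overnight incubation at 36 °C.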

Test [1] has as its system Escherichia coli. As to the kind of experiment: The compound was tested in vitro for minimum inhibitory concentration against Escherichia coli ATCC 25922. The class given is functional. Summed up: as §1
The subject of test [2] is Escherichia coli. As to the kind of experiment: Minimum inhibitory concentration for inhibition of [14C]- Pen G binding to Escherichia coli UB1005. The class given is functional. Summed up:
(§2)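 Membranes from sonicated E. coli UB1005 were solubilized. Binding to penicillin-binding proteins was measured as inhibition of [14C]penicillin G binding.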

Test [3] relates to Escherichia coli. As to the kind of experiment: The compound was tested in vitro for minimum inhibitory concentration against Escherichia coli 257. The class given is functional. Summed up:
as §1

In another test the test system is Enterococcus faecalis. As to the kind of experiment: The compound was tested in vitro for minimum inhibitory concentration against Enterococcus faecalis ATCC 29212. Format: functional. Summed up:
as §1

For test [4], the system named is Escherichia coli. As to the kind of experiment: The compound was tested in vitro for minimum inhibitory concentration against Escherichia coli TEM-1. Format: functional. A digest of the protocol:
as §1

The subject of the next test is Enterobacter cloacae. As to the kind of experiment: The compound was tested in vitro for minimum inhibitory concentration against Enterobacter cloacae P99. The class given is functional.
For another test, the system named is Micrococcus luteus. As to the kind of experiment: The compound was tested in vitro for minimum inhibitory concentration against Micrococcus luteus ATCC 9341. Format: functional. Summed up: as §1
Test [5] is filed under the species Mus musculus. As to the kind of experiment: (§3) Effective dose against mouse infected with Pseudomonas aeruginosa 8780 (LDs-240). Format: functional. A digest of the protocol: (§4)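 CD1 Swiss albino mice (18-20 g) infected intraperitoneally with 0.5 mL of diluted bacterial suspension. Challenge expressed as a multiple of LD50. Drug given subcutaneously at the dorsal neck base within 5 min of infection (1.0 mL), with a second treatment 3 h after infection. Dose range 250 to 0.05 mg/kg. Six mice per group. ED50 by the Reed-Muench method.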

The species named for test [6] is Mus musculus. As to the kind of experiment: (§5) Effective dose against mouse infected with Streptococcus pneumoniae 6301(LDs-5623). Format: functional. A digest of the protocol: (§6)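 Mouse protection test in CD1 Swiss albino mice (18-20 g) given an intraperitoneal challenge (0.5 mL of diluted culture), expressed as a multiple of LD50. A single subcutaneous dose of 1.0 mL test solution was given at the dorsal neck base within 5 min of infection. Dose range 250 to 0.05 mg/kg. Six mice per group. ED50 (protective dose) by Reed-Muench.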

The subject of a further test is Proteus mirabilis. As to the kind of experiment: The compound was tested in vitro for minimum inhibitory concentration against Proteus mirabilis 90. The class given is functional. Summed up: (§7)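 Proteus MICs by agar dilution on Mueller-Hinton medium containing 3% agar. Serial 2-fold dilutions gave final 128 to 0.0156 μg/mL (further to 0.000977 μg/mL). Inoculum was overnight broth diluted 100-fold, about 3×10^4 CFU/spot. Plates read after overnight incubation at 36 °C.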

Test [7] concerns Pseudomonas aeruginosa. As to the kind of experiment: The compound was tested in vitro for minimum inhibitory concentration against Pseudomonas aeruginosa 18S/H. The class given is functional. A digest of the protocol: as §1
Test [8] has as its system Escherichia coli. As to the kind of experiment: The compound was evaluated for the inhibition of [14C]- Pen G binding to Escherichia coli UB1005 penicillin-binding protein 1a 90 kDa. A digest of the protocol:
as §2

Test [9] deals with Escherichia coli. As to the kind of experiment: The compound was evaluated for the inhibition of [14C]- Pen G binding to Escherichia coli UB1005 penicillin-binding protein 1b 90 kDa. Summed up:
as §2

Test [10] relates to Escherichia coli. As to the kind of experiment: The compound was evaluated for the inhibition of [14C]- Pen G binding to Escherichia coli UB1005 penicillin-binding protein 2 66 kDa. Summed up:
as §2

For test [11], the system named is Escherichia coli. As to the kind of experiment: The compound was evaluated for the inhibition of [14C]- Pen G binding to Escherichia coli UB1005 penicillin-binding protein 3 60 kDa. Summed up: as §2
The subject of test [12] is Pseudomonas aeruginosa. As to the kind of experiment: The compound was tested in vitro for minimum inhibitory concentration against Pseudomonas aeruginosa 8780. The class given is functional. Summed up: as §1
The next test deals with Proteus vulgaris. As to the kind of experiment: The compound was tested in vitro for minimum inhibitory concentration against Proteus vulgaris 1028 BC. The class given is functional. A digest of the protocol: as §7
For test [13], the system named is Staphylococcus aureus. As to the kind of experiment: The compound was tested in vitro for minimum inhibitory concentration against Staphylococcus aureus 67-0. Format: functional. A digest of the protocol:
as §1

Test [14] relates to Staphylococcus aureus. As to the kind of experiment: The compound was tested in vitro for minimum inhibitory concentration against Staphylococcus aureus 753. The class given is functional, staphylococcus aureus smith. Summed up: as §1
The subject of the next test is Streptococcus pyogenes. As to the kind of experiment: The compound was tested in vitro for minimum inhibitory concentration against Streptococcus pyogenes. The class given is functional. A digest of the protocol: (§8)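 Streptococci tested by agar dilution on brain heart infusion agar with 20 units/mL bovine liver catalase. Final drug range 128 to 0.0156 μg/mL by 2-fold steps, extended to 0.000977 μg/mL when required. Inoculum about 3×10^4 CFU/spot from overnight broth diluted 100-fold. MIC after overnight incubation at 36 °C.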

The subject of another test is Serratia marcescens. As to the kind of experiment: The compound was tested in vitro for minimum inhibitory concentration against Serratia marcescens 1071. The class given is functional. Summed up: as §1
In test [15] the test system is Streptococcus pneumoniae. As to the kind of experiment: The compound was tested in vitro for minimum inhibitory concentration against Streptococcus pneumoniae 6301. Format: functional. Summed up: as §8
Test [16] concerns Staphylococcus aureus. As to the kind of experiment: The compound was tested in vitro for minimum inhibitory concentration against Staphylococcus aureus smith. The class given is functional. A digest of the protocol: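 Agar dilution MIC on Mueller-Hinton agar. Compounds were serially diluted 2-fold in water; final agar concentrations ran from 128 to 0.0156 μg/mL, extended to 0.000977 μg/mL for very active compounds. Spots were inoculated by replicator with overnight broth cultures diluted 100-fold, about 3×10^4 CFU/spot. MIC was read after overnight incubation at 36 °C.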

The species entered for test [17] is Mus musculus. As to the kind of experiment: Effective dose against mouse infected with Staphylococcus aureus 753 (MR) (LDs-6). Format: functional. Summed up:
as §6

The next test relates to Klebsiella pneumoniae. As to the kind of experiment: The compound was tested in vitro for minimum inhibitory concentration against Klebsiella pneumoniae A. The class given is functional. A digest of the protocol: as §1
Test [18] relates to Escherichia coli. As to the kind of experiment: Inhibitory activity on replicative DNA biosynthesis in Escherichia coli H560 (permeabilised cells). Format: functional, organism-based. A digest of the protocol: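 E. coli H560 cells permeabilized with toluene. ATP-dependent incorporation of [3H]thymidine into trichloroacetic acid-insoluble material was measured. IC50 taken as the concentration giving 50% inhibition.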

For test [19], the system named is Pseudomonas aeruginosa. The description is as §3. Format: functional. A digest of the protocol: as §4
The test system of test [20] is Streptococcus pneumoniae. The test is described as §5. Format: functional. A digest of the protocol: as §6
Test [21] deals with Staphylococcus aureus. As to the kind of experiment: animal or person. Conditions: in Mus musculus.

In brackets after ≈: the same amount, converted by molar mass.

Broadly, the MIC is the lowest concentration that inhibits growth of the organism. A lower MIC goes with greater potency. The ED50 is the dose at which the effect has come halfway, by size or by number of responders. The term IC50 denotes the concentration that inhibits the measured activity by half. Higher therefore signals weaker potency.

As for `CO/N=C(\C(=O)N[C@@H]1C(=O)N2C(C(=O)O)=C(COC(C)=O)CS[C@H]12)c1csc(N)n1` [CEFOTAXIME], the minimal inhibitory concentration (MIC) stood at 32 µg/mL (≈ 70.3 µM) against Citrobacter freundii; 0.063 µg/mL (≈ 0.138 µM) against Escherichia coli [1]; 0.06 µg/mL (≈ 0.132 µM) against Escherichia coli [2]; 0.031 µg/mL (≈ 0.0681 µM) with Escherichia coli [3]; 0.25 µg/mL (≈ 0.549 µM) in the test with Enterococcus faecalis; 0.063 µg/mL (≈ 0.138 µM) in the test on Escherichia coli [4]. Further, the minimum inhibitory concentration (MIC) in the test with Enterobacter cloacae was 64 µg/mL (≈ 141 µM); against Micrococcus luteus it was 0.031 µg/mL (≈ 0.0681 µM); with Proteus mirabilis, below 0.016 µg/mL; against Pseudomonas aeruginosa [7], 128 µg/mL (≈ 281 µM); with Pseudomonas aeruginosa [12], 16 µg/mL (≈ 35.1 µM); in the test on Proteus vulgaris it was above 128 µg/mL. Moreover, the MIC against Staphylococcus aureus [13] is above 128 µg/mL; in the test with Staphylococcus aureus [14] it was above 128 µg/mL; in the test with Streptococcus pyogenes, below 0.016 µg/mL; against Serratia marcescens it was 32 µg/mL (≈ 70.3 µM); in the test on Streptococcus pneumoniae [15], below 0.016 µg/mL; against Staphylococcus aureus [16] it was 2 µg/mL (≈ 4.39 µM). Also, the MIC in the test with Klebsiella pneumoniae amounted to 0.031 µg/mL (≈ 0.0681 µM). Besides, the ED50 in the test filed under Mus musculus [5] was above 100 mg/kg; in the test filed under Mus musculus [6], 15 mg/kg; in the test listed under Mus musculus [17], above 100 mg/kg. Further, the Inhibitory concentration in the test on Escherichia coli [8] is below 0.1 µg/mL; with Escherichia coli [9], 0.5 µg/mL; in the test on Escherichia coli [10] it was 100 µg/mL; with Escherichia coli [11], below 0.1 µg/mL.
Turning to `O=C(O)c1cn(C2CC2)c2cc(N3CCNCC3)c(F)cc2c1=O` [CIPROFLOXACIN], the MIC came out at 0.031 µg/mL (≈ 0.0936 µM) in the test with Citrobacter freundii; 1 µg/mL (≈ 3.02 µM) against Enterococcus faecalis; 2 µg/mL (≈ 6.04 µM) with Micrococcus luteus; 0.063 µg/mL (≈ 0.19 µM) in the test with Proteus mirabilis; 0.016 µg/mL (≈ 0.0483 µM) in the test on Proteus vulgaris; 0.5 µg/mL (≈ 1.51 µM) in the test on Staphylococcus aureus [13]. In addition, the MIC in the test on Staphylococcus aureus [14] came to 0.25 µg/mL (≈ 0.754 µM); against Streptococcus pyogenes, 0.5 µg/mL (≈ 1.51 µM); against Serratia marcescens it was 0.063 µg/mL (≈ 0.19 µM); in the test with Streptococcus pneumoniae [15] it was 1 µg/mL (≈ 3.02 µM); against Klebsiella pneumoniae, 0.25 µg/mL (≈ 0.754 µM). The molecule also registered a half-maximal inhibitory concentration (IC50) with Escherichia coli [18] of 0.3 µg/mL (≈ 0.905 µM). Moreover, the results for the ED50 in the test on Pseudomonas aeruginosa [19], with Streptococcus pneumoniae [20] and with Staphylococcus aureus [21] were 3 mg/kg, above 50 mg/kg and 2 mg/kg, respectively.

(Values after ChEMBL document CHEMBL1125212, “Dual-action cephalosporins: cephalosporin 3'-quinolone carbamates” (J Med Chem, 1991).)
